High-throughput results deposited in PubChem BioAssay by several laboratories.
An excerpt weighted towards active compounds, which were near 2.6% of everything screened.
MEKK3 PB1 HTS = MEKK3-MEK5 PB1 interaction, increase or decrease; AID 1529; Q99759; 290,000 compounds, 1.4% hits; bead-based flow cytometry, Alexa488-MEK5 binding to MEKK3; actives lie on both sides; 0 = blocked by unlabeled MEK5, 100 = vehicle; binding response (% of control), % at 10 µM;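 active = binding response more than 3 SD above or below the average of its plate-row segment, actives on both sides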;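 note: Alexa488 bead fluorescence after subtracting the streptavidin-only scavenger bead signal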
Target sequence (Q99759 whole entry, looked up): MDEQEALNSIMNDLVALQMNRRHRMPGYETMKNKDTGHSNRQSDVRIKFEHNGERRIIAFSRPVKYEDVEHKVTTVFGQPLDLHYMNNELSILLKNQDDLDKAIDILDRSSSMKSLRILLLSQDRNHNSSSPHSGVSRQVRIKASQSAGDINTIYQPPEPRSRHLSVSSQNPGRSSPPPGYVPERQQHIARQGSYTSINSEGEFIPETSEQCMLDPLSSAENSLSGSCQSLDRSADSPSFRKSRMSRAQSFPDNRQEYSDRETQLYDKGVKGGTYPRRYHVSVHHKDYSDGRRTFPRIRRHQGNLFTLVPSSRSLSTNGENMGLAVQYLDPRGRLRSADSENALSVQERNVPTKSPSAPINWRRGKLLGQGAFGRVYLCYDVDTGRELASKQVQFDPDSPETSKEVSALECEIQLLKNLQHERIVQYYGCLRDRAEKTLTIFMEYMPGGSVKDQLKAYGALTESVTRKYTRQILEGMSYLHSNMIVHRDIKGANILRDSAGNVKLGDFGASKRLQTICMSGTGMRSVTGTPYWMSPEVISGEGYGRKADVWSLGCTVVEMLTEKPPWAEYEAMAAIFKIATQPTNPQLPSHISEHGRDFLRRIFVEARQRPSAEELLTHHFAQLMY
MEKK2 mut-MEK5 = signal of MEK5 binding to mutant human MEKK2 PB1 domain | bead flow cytometry, Alexa488-MEK5 binding to MEKK2 mutant | percent response, % at 10 µM | 290,000 compounds, 0.35% hits | AID 1530; in the data active = percent response above about 24%, passing the limit was not always enough
Hep lipid drop = modulators of hepatic lipid droplet formation; AML12 mouse hepatocytes, oleate lipid droplets, BODIPY imaging; inhibition, % at 6.5 µM; 240,000 compounds, 0.4% hits; AID 1656;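 active = lipid droplet intensity inhibited by at least 50%, with more than 500 cells counted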
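Test system: AML12 mouse liver cells; schedule: overnight exposure; technique: high-content imaging of BODIPY-stained droplets and DAPI nuclei; read-out: % inhibition of corrected integrated BODIPY droplet signal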
MEKK2 WT-MEK5 = raises or lowers MEK5 binding to wildtype human MEKK2 PB1 domain; Q9Y2U5; bead flow cytometry, Alexa488-MEK5 binding to MEKK2 WT; actives lie on both sides; binding response (% of control), % at 10 µM; 290,000 compounds, 1.1% hits; AID 1531; in the data active = binding response below about 67% or above about 130%
MEKK2wt confirm = raises or lowers MEK5 binding to wildtype human MEKK2, retest; shares compounds with MEKK3 PB1 HTS; binding response (% of control), % at 10 µM; bead flow cytometry, Alexa488-MEK5 binding to MEKK2 WT; actives lie on both sides; 5,900 compounds, 2.4% hits; AID 1892; in the data active = binding response below about 16% or above about 210%; inactive = in between
MEKK2mut-MEK5 = signal of MEK5 binding to mutant human MEKK2, retest. shares compounds with MEKK3 PB1 HTS. bead flow cytometry, Alexa488-MEK5 binding to MEKK2 mutant. percent response, % at 10 µM. 5,900 compounds, 2% hits. AID 1893; in the data active = percent response mostly above about 71%, no sharp cut-off; inactive = mostly below about 38%;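 note: higher means compound restores mutant binding toward wildtype level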
MEKK3-MEK5 inh = MEKK3-MEK5 PB1 inhibition, single concentration confirmation. shares compounds with MEKK3 PB1 HTS. bead flow cytometry, Alexa488-MEK5 binding to MEKK3; active compounds read low. binding response (% of control), % at 10 µM. 5,900 compounds, 1.8% hits;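 active = binding response below 72% of control, or above a set upper limit, though filed actives all read lower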;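 note: 100% = DMSO only wells and 0% = binding blocked by excess unlabeled MEK5; lower values mean stronger disruption of MEK5 binding to MEKK3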
Numbers without * were called inactive; ? = inconclusive; . = no result shown; [ ] = remark or other dose.

SMILES	MEKK3 PB1 HTS	MEKK2 mut-MEK5	Hep lipid drop	MEKK2 WT-MEK5	MEKK2wt confirm	MEKK2mut-MEK5	MEKK3-MEK5 inh
CCC(C)NCC(=O)Nc1ccc(-c2nc3cc(NC(=O)CNC(C)CC)ccc3o2)cc1 (configuration not stated)	114	34*	2	160*	156	29	108
Cc1ccc(N2C(=O)C(NC(=O)c3ccccc3)(C(F)(F)F)C3=C2CC(C)(C)CC3=O)cc1 (configuration not stated)	106	-1	11	106	.	.	.
Oc1ccc(Nc2nc(N3CCCC3)c3ccccc3n2)cc1	107	21	.	153*	197	93*	109
Cc1ccc(S(=O)(=O)c2cc(OC(=O)c3ccco3)ccc2OC(=O)c2ccco2)cc1	128*	-1	15	101	96	-8	104
Cc1ccc(C)c(-n2cc(CNCCCn3cccn3)c(-c3ccccc3)n2)c1	99	1	13	108	.	.	.
O=C(N/N=C/c1ccc(-c2ccc(Cl)c(C(=O)O)c2)o1)c1cc2c(ccc3ccccc32)o1	70	-32	-23	73	.	.	.
Cc1ccc(S(=O)(=O)N2CCN(C(=O)Cn3nc(C(=O)O)c4ccccc4c3=O)CC2)cc1	99	4	-11	99	.	.	.
CCOC(=O)c1c(C)n(CC)c2ccc(OC(=O)c3ccc([N+](=O)[O-])cc3)cc12	96	-1	12	98	.	.	.
Cc1ccc(-c2nc3ccccc3o2)cc1NC(=O)c1ccc2c(c1)OCO2	97	-2	-4	97	.	.	.
Cc1ccc2[nH]c(=O)c(COC(=O)c3cccs3)cc2c1	91	0	9	94	.	.	.
Cc1cccc(NCc2cc(Cl)ccc2O)n1	82*[inhibitor]	4	21	107	101	3	101
CCCC1CCC(c2ccc(OCC)cc2)=CC1=O (configuration not stated)	100	2	.	101	.	.	.
Cc1cc2cc(CNC(=O)c3ccc(Br)o3)ccc2n1C	66*[inhibitor]	-3	27	45*[inhibitor]	50	-20	75
O=C(NCCCO)C(=O)Nc1cc2c3c(c1)CCC(=O)N3CCC2	100	1	11	106	.	.	.
Cc1cccc(NC(=O)CN2C(=O)N/C(=C\c3ccc(-c4cccc(C(=O)O)c4)o3)C2=O)c1	70*[inhibitor]	-31	6	52*[inhibitor]	105	8	109
Cc1ccc(C(=O)NCCN2CCNC2=O)cc1	129*	28	-3	131	101	1	99
O=C1CC(N2CCN(c3ccc(F)cc3)CC2)C(=O)N1c1ccc2c(c1)OCO2 (configuration not stated)	2.0*[inhibitor]	-84	-3	1.0*[inhibitor]	103	4	102
CC(C)c1nc2sc3c(=O)n(N)cnc3c2c2c1COC(C)(C)C2	145*	0	-6	104	120	31	119
C/C(=N/OC(=O)C1CC12CCC2)c1ccc(Br)cc1 (configuration not stated)	102	-9	-10	89	.	.	.
CCN1CCN(CCCNC(=O)C2CCCN(c3nnc(-n4cccc4)s3)C2)CC1 (configuration not stated)	103	8	.	109	.	.	.
Fc1ccc(NC(=S)Nc2ccc3nccnc3c2)cc1	130*	1	3	118	101	-5	101
O=S(=O)(c1ccccc1)N1CCN(C(=S)Nc2ccccc2)CC1	103	4	-7	109	.	.	.
CCOc1ccc(Nc2nc(N3CCCCC3)nc(N3CCCCC3)n2)cc1	78*[inhibitor]	-7	8	87	114	11	108
CCOC(=O)c1sc(NC(=O)c2ccco2)nc1-c1ccccc1	97	-3	0	103	.	.	.
NS(=O)(=O)c1ccc(Nc2ncccc2[N+](=O)[O-])cc1	1.0*[inhibitor]	-41	-12	0.0*[inhibitor]	95	-1	104
SMILES	MEKK3 PB1 HTS	MEKK2 mut-MEK5	Hep lipid drop	MEKK2 WT-MEK5	MEKK2wt confirm	MEKK2mut-MEK5	MEKK3-MEK5 inh
COc1cc([N+](=O)[O-])ccc1NC(=O)CC1SC(=Nc2ccc(F)cc2)N(CCC2=CCCCC2)C1=O (configuration not stated)	112	-1	-9	97	.	.	.
CCOc1ccc(NC(=O)c2c3c(nc4ccccc24)CCC3)cc1	95	-5	3	92	.	.	.
O=C(N/N=C/c1ccc(Cl)cc1Cl)c1n[nH]c2c1CCCC2	128*	1	16	105	102	-4	103
NS(=O)(=O)c1ccc(NC(=O)c2c(Cl)cccc2Cl)cc1	88	-2	-6	90	.	.	.
COc1ccc(N2CCN(CCNS(=O)(=O)c3ccc(C)cc3)CC2)cc1	104	-4	0	99	.	.	.
COc1ccc(C)cc1NC(=O)COC(C)=O	74*[inhibitor]	-5	-1	79	101	0	103
CC(C)C(OC(=O)c1cc2sccc2n1C)C(=O)NCC1CCCO1 (configuration not stated)	1.0*[inhibitor]	-26	.	-2.0*[inhibitor]	97	-9	98
Cc1c(C)n(CC(O)CN2CCCCCC2)c2ccccc12 (configuration not stated)	105	1	.	110	.	.	.
CN1CCN(S(=O)(=O)c2ccc3c(c2)OCCO3)CC1	100	3	2	99	.	.	.
O=C(Nc1ccc(-n2ccc(C(F)(F)F)n2)cc1)Nc1cccc(Cl)c1	141*	74*	?	245*	109	-4	106
CCOC(=O)c1ccc(NC(=O)CN2C(=O)C(CC)SC(CC)C2=O)cc1 (configuration not stated)	148*	1	-6	109	103	2	99
O=C(NC1=NCCS1)C1COc2ccccc2O1 (configuration not stated)	1.0*[inhibitor]	-8	.	-1.0*[inhibitor]	98	1	99
Cc1noc(/C=C/c2cccs2)c1S(=O)(=O)N1CCC(C(=O)NCCCN2CCCC(C)C2)CC1 (configuration not stated)	109	33	2	152*	146	34	108
O=C(c1ccccc1)n1c(=O)c(F)cn(COCCBr)c1=O	97	0	-1	103	.	.	.
